# ChEMBL document CHEMBL1649547, “Telavancin disrupts the functional integrity of the bacterial membrane through targeted interaction with the cell wall precursor lipid II” (Antimicrob Agents Chemother, 2009)
# Active and inactive are the calls of the source. The rule behind the calls is not given here.
# Tests used:
# Staphylococcus aureus [1] = assay: Antibacterial activity against Staphylococcus aureus assessed as induction of bacterial membrane depolarization at 8 ug/ml by flow cytometry; type: functional
# Summary of the method: (§1)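 Membrane potential was measured with DiOC2(3) flow cytometry. Early-exponential cultures (A625 = 0.3) in cation-adjusted MHB were diluted to 106 CFU/ml and dosed in 5-ml aliquots at 37°C with shaking. Samples were stained 5 min with 30 µM DiOC2(3) (final). 5,000 events per sample were collected. The red/green fluorescence ratio was gated against a CCCP-depolarized population. The endpoint was 90 min unless noted.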
# Staphylococcus aureus [2] = assay: Antibacterial activity against Staphylococcus aureus; type: functional
# Summary of the method: (§2)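 MIC determined with commercially manufactured dry-form panels; the organisms were grown in cation-adjusted Mueller-Hinton II broth.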
# Staphylococcus aureus [3] = assay: Antibacterial activity against Staphylococcus aureus grown in MHB medium assessed as induction of bacterial membrane depolarization at 2 to 32 ug/ml by flow cytometry; type: functional, organism-based
# Summary of the method: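 MHB-grown S. aureus either kept in MHB or washed and resuspended in cation-containing PBS, then equilibrated 10 min at 37°C before telavancin 2–32 µg/ml. Time course of depolarization measured by DiOC2(3) flow cytometry (final 30 µM, 5 min stain, red/green ratio). Three independent experiments.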
# Staphylococcus aureus [4] = assay: Inhibition of bacterial cell wall precursor lipid 2 synthesis in Staphylococcus aureus assessed as induction of membrane depolarization at 32 ug/ml by flow cytometry in presence of bacitracin; type: functional; set-up: scale not given: the % may be the effect or the level left
# Summary of the method: (§3)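 Cells then exposed to telavancin 32 µg/ml for 15 min (nisin 2 µg/ml, 5 min). DiOC2(3) flow cytometry. Percent depolarization expressed relative to samples without pretreatment.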
# Cell membrane = assay: Binding affinity to cell membrane of Staphylococcus aureus grown in MHB medium at 8 ug/ml by scintillation counting relative to control
# Summary of the method: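 S. aureus at 10^8 CFU/ml in MHB or PBS at 37°C, exposed to [14C]telavancin 8 µg/ml over 2 h. At each time point, cells collected on 0.2-µm filter plate, dried overnight at 37°C, and scintillation counted. Three independent experiments.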
# Staphylococcus aureus [5] = assay: Antibacterial activity against daptomycin-nonsusceptible Staphylococcus aureus MED2034; type: functional; summary of the method: as §2
# Staphylococcus aureus [6] = assay: Antibacterial activity against Staphylococcus aureus assessed as induction of bacterial membrane depolarization at 8 ug/ml by flow cytometry in presence of 0.5 mM D-Ala-D-Ala; type: functional
# Summary of the method: (§4)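 S. aureus at 10^6 CFU/ml in MHB at 37°C. dKAA tripeptide (0.05, 0.5 or 5 mM) added before telavancin (8 or 32 µg/ml), 60 min reading. DiOC2(3) staining (final 30 µM, 5 min), flow cytometry of 5,000 events, red/green fluorescence ratio; depolarized gate defined with CCCP-treated cells.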
# Staphylococcus aureus [7] = assay: Antibacterial activity against Staphylococcus aureus assessed as induction of bacterial membrane depolarization at 8 ug/ml by flow cytometry in presence of 0.05 mM D-Ala-D-Ala; type: functional; summary of the method: as §4
# Staphylococcus aureus [8] = assay: Antibacterial activity against Staphylococcus aureus assessed as bacterial count at 8 to 32 ug/ml by turbidity assay; type: functional
# Summary of the method: (§5)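 S. aureus ATCC 33591 grown in MHB to early exponential phase (A625 = 0.3). 5 ml aliquots treated at final concentration, shaking water bath at 37°C. Turbidity read by spectrophotometer. Lysis also scored by microscopy: intact cells dark, lysed cells transparent; imaged at 0, 2 and 6 h, at least 30 cells per condition. Lysostaphin as lysis control. Three independent experiments.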
# Staphylococcus aureus [9] = assay: Antibacterial activity against Staphylococcus aureus assessed as induction of bacterial membrane depolarization at 32 ug/ml by flow cytometry; type: functional
# Summary of the method: (§6)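 S. aureus ATCC 29213 grown in MHB at 37°C to A625 = 0.3, diluted to 10^6 CFU/ml in MHB. Compound added to 5 ml aliquots, shaking water bath at 37°C, usually 90 min endpoint. Samples mixed 1:1 with DiOC2(3) (final 30 µM) and stained 5 min. Flow cytometry of 5,000 events, red/green ratio; depolarized gate set from CCCP. IC50 from four-parameter sigmoidal fit.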
# Staphylococcus aureus [10] = assay: Antibacterial activity against Staphylococcus aureus in presence of 0.5 mM D-Ala-D-Ala; type: functional
# Staphylococcus aureus [11] = assay: Antibacterial activity against heterogeneous vancomycin-intermediate Staphylococcus aureus ATCC 700698 assessed as induction of bacterial membrane depolarization at 32 ug/ml by flow cytometry; type: functional
# Summary of the method: (§7)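 Strains with resistance phenotypes tested in the DiOC2(3) flow-cytometric depolarization assay. Cells at 10^6 CFU/ml in MHB at 37°C, dye final 30 µM, 5 min stain, 5,000 events, red/green ratio. Percent depolarization followed over time.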
# Staphylococcus aureus [12] = assay: Antibacterial activity against Staphylococcus aureus assessed as induction of bacterial membrane depolarization at 8 ug/ml by flow cytometry in presence of 5 mM D-Ala-D-Ala; type: functional; summary of the method: as §4
# Staphylococcus aureus [13] = assay: Antibacterial activity against Staphylococcus aureus in presence of 5 mM D-Ala-D-Ala; type: functional
# Staphylococcus aureus [14] = assay: Inhibition of bacterial cell wall precursor lipid 2 synthesis in Staphylococcus aureus assessed as induction of membrane depolarization at 32 ug/ml by flow cytometry in presence of D-cycloserine; type: functional; set-up: scale not given: the % may be the effect or the level left; summary of the method: as §3
# Staphylococcus aureus [15] = assay: Antibacterial activity against Staphylococcus aureus assessed as induction of bacterial membrane depolarization at 32 ug/ml by flow cytometry in presence of 0.5 mM D-Ala-D-Ala; type: functional; summary of the method: as §4
# Staphylococcus aureus [16] = assay: Antibacterial activity against Staphylococcus aureus assessed as change in cellular membrane integrity at 8 to 32 ug/ml up to 6 hrs by spectrophotometry; type: functional, organism-based; summary of the method: as §5
# Staphylococcus aureus [17] = assay: Antibacterial activity against vancomycin-intermediate Staphylococcus aureus ATCC 700699; type: functional; summary of the method: as §2
# Staphylococcus aureus [18] = assay: Antibacterial activity against daptomycin-nonsusceptible Staphylococcus aureus MED2034 assessed as induction of bacterial membrane depolarization at 32 ug/ml by flow cytometry; type: functional; summary of the method: as §1
# Staphylococcus aureus [19] = assay: Antibacterial activity against heterogeneous vancomycin-intermediate Staphylococcus aureus ATCC 700698; type: functional
# Staphylococcus aureus [20] = assay: Antibacterial activity against methicillin-resistant Staphylococcus aureus ATCC 33591; type: functional; summary of the method: as §2
# Staphylococcus aureus [21] = assay: Antibacterial activity against vancomycin-intermediate Staphylococcus aureus ATCC 700699 assessed as induction of bacterial membrane depolarization at 32 ug/ml by flow cytometry; type: functional; summary of the method: as §7
# Staphylococcus aureus [22] = assay: Antibacterial activity against Staphylococcus aureus assessed as induction of bacterial cell lysis at 8 to 32 ug/ml by spectrophotometry; type: functional, organism-based; summary of the method: as §5
# Staphylococcus aureus [23] = assay: Antibacterial activity against Staphylococcus aureus assessed as induction of bacterial membrane depolarization by flow cytometry; type: functional, organism-based; summary of the method: as §6
# Staphylococcus aureus [24] = assay: Antibacterial activity against Staphylococcus aureus assessed as induction of bacterial membrane depolarization at 32 ug/ml by flow cytometry in presence of 0.05 mM D-Ala-D-Ala; type: functional; summary of the method: as §4
# Staphylococcus aureus [25] = assay: Antibacterial activity against Staphylococcus aureus in presence of 0.05 mM D-Ala-D-Ala; type: functional
# Staphylococcus aureus [26] = assay: Antibacterial activity against Staphylococcus aureus assessed as induction of bacterial membrane depolarization at 32 ug/ml by flow cytometry in presence of 5 mM D-Ala-D-Ala; type: functional; summary of the method: as §4
# Staphylococcus aureus [27] = assay: Inhibition of bacterial cell wall precursor lipid 2 synthesis in Staphylococcus aureus assessed as induction of membrane depolarization at 32 ug/ml by flow cytometry in presence of fosfomycin; type: functional; set-up: scale not given: the % may be the effect or the level left; summary of the method: as §3
# Staphylococcus aureus [28] = assay: Antibacterial activity against Staphylococcus aureus assessed as induction of bacterial cell lysis at 8 to 32 ug/ml by turbidity assay; type: functional, organism-based
# Summary of the method: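 S. aureus ATCC 33591 was grown in cation-adjusted MHB to early exponential phase (A625 = 0.3). 5-ml aliquots received compound at the final concentration and were incubated in a shaking 37°C water bath. Lysis was followed by turbidity. Cells were also imaged by microscopy at 0, 2 and 6 h, scoring at least 30 cells per condition. Lysostaphin served as the lysis control. Means ± SD of three independent experiments.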
compound,measurement,setting,value
CCCCCCCCCCNCCN[C@@]1(C)C[C@H](O[C@H]2[C@H](Oc3c4cc5cc3Oc3ccc(cc3Cl)[C@H](O)[C@@H](NC(=O)O)C(=O)N[C@@H](CC(N)=O)C(=O)N[C@H]5C(=O)N[C@H]3C(=O)N[C@H](C(=O)N[C@H](C(=O)O)c5cc(O)c(CNCP(=O)(O)O)c(O)c5-c5cc3ccc5O)[C@H](O)c3ccc(c(Cl)c3)O4)O[C@H](CO)[C@@H](O)[C@@H]2O)O[C@@H](C)[C@H]1O,Activity,Staphylococcus aureus [1],35%
same,MIC,Staphylococcus aureus [2],8 µg/mL
CCCCCCCCCCO [DECANOL],Activity,Staphylococcus aureus [3],Active
same,MIC,Staphylococcus aureus [2],128 µg/mL
CCCCCCCCCCNCCN[C@@]1(C)C[C@H](O[C@H]2[C@H](Oc3c4cc5cc3Oc3ccc(cc3Cl)[C@@H](O)[C@@H](NC(=O)[C@@H](CC(C)C)NC)C(=O)N[C@@H](CC(N)=O)C(=O)N[C@H]5C(=O)N[C@H]3C(=O)N[C@H](C(=O)N[C@H](C(=O)O)c5cc(O)c(CNCP(=O)(O)O)c(O)c5-c5cc3ccc5O)[C@H](O)c3ccc(c(Cl)c3)O4)O[C@H](CO)[C@@H](O)[C@@H]2O)O[C@@H](C)[C@H]1O [TELAVANCIN],Activity,Staphylococcus aureus [4],27%
same,fold change (FC),Cell membrane,2.8
same,MIC,Staphylococcus aureus [5],≤ 0.5 µg/mL
same,Activity,Staphylococcus aureus [1],49%
same,Activity,Staphylococcus aureus [6],17%
same,Activity,Staphylococcus aureus [7],33%
same,log10CFU/ml,Staphylococcus aureus [8],3
same,Activity,Staphylococcus aureus [3],Active
same,Activity,Staphylococcus aureus [9],94%
same,MIC,Staphylococcus aureus [10],1 µg/mL
same,Activity,Staphylococcus aureus [11],78%
same,Activity,Staphylococcus aureus [12],7%
same,MIC,Staphylococcus aureus [13],4 µg/mL
same,Activity,Staphylococcus aureus [14],38%
same,Activity,Staphylococcus aureus [15],19%
same,Activity,Staphylococcus aureus [16],inactive
same,MIC,Staphylococcus aureus [17],0.5 µg/mL
same,Activity,Staphylococcus aureus [18],77%
same,MIC,Staphylococcus aureus [2],0.25 µg/mL
same,MIC,Staphylococcus aureus [19],≤ 0.5 µg/mL
same,MIC,Staphylococcus aureus [20],≤ 0.5 µg/mL
same,Activity,Staphylococcus aureus [21],61%
same,Activity,Staphylococcus aureus [22],inactive
same,Activity,Staphylococcus aureus [23],Dose-dependent effect
same,IC50,Staphylococcus aureus [23],3.6 µg/mL
same,Activity,Staphylococcus aureus [24],68%
same,MIC,Staphylococcus aureus [25],0.5 µg/mL
same,Activity,Staphylococcus aureus [26],14%
same,Activity,Staphylococcus aureus [27],29%
CCCCCCCCCC(=O)N[C@@H](Cc1c[nH]c2ccccc12)C(=O)N[C@H](CC(N)=O)C(=O)N[C@@H](CC(=O)O)C(=O)N[C@@H]1C(=O)NCC(=O)N[C@@H](CCCN)C(=O)N[C@@H](CC(=O)O)C(=O)N[C@H](C)C(=O)N[C@@H](CC(=O)O)C(=O)NCC(=O)N[C@H](CO)C(=O)N[C@@H]([C@H](C)CC(=O)O)C(=O)N[C@@H](CC(=O)c2ccccc2N)C(=O)O[C@@H]1C,MIC,Staphylococcus aureus [5],4 µg/mL
CN[C@H](CC(C)C)C(=O)N[C@H]1C(=O)N[C@@H](CC(N)=O)C(=O)N[C@H]2C(=O)N[C@H]3C(=O)N[C@H](C(=O)N[C@H](C(=O)O)c4cc(O)cc(O)c4-c4cc3ccc4O)[C@H](O)c3ccc(c(Cl)c3)Oc3cc2cc(c3O[C@@H]2O[C@H](CO)[C@@H](O)[C@H](O)[C@H]2O[C@H]2C[C@](C)(N)[C@H](O)[C@H](C)O2)Oc2ccc(cc2Cl)[C@H]1O [VANCOMYCIN],Activity,Staphylococcus aureus [28],inactive
same,MIC,Staphylococcus aureus [17],8 µg/mL
same,IC50,Staphylococcus aureus [23],> 96 µg/mL
